Experimental data taken from ChEMBL document CHEMBL3286184, “Antiplasmodial activity of synthetic ellipticine derivatives and an isolated analog” (Bioorg Med Chem Lett, 2014).
Structures can show the parent of a compound that is named as a salt. Calls of active or inactive are those of the source. The rule behind the calls is not given here.

Assays:
Plasmodium falciparum [1] = assay: Antiplasmodial activity against Plasmodium falciparum; format: functional, organism-based
In short: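 P. falciparum (K1 and 3D7) kept in continuous Trager–Jensen culture and tested at 1–2% initial parasitemia and 3% hematocrit. DMSO stocks (5 mg/mL) were diluted in complete medium across a 100–0.006 range and tested in triplicate for 48 h at 37°C. Growth was read by optical microscopy as IGP% = 100[1 − (parasitemia with sample / untreated control parasitemia)].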

Plasmodium berghei [2] = assay: Antimalarial activity against Plasmodium berghei infected in mouse assessed as suppression of parasitemia at 10 mg/kg, po by Peters 4 day suppressive test; format: functional; details: 96 h
Plasmodium berghei [3] = assay: Antimalarial activity against Plasmodium berghei infected in mouse assessed as mouse mean survival time at 50 mg/kg, po; format: functional
Plasmodium falciparum [4] = assay: Antiplasmodial activity against multi-drug resistant Plasmodium falciparum K1 in human erythrocytes assessed as growth inhibition after 48 hrs by optical microscopy; format: functional, organism-based; details: K1, 48 h
In short: (§1)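 Parasites were kept in continuous culture by the Trager and Jensen method. The microtest used 1–2% initial parasitemia and 3% hematocrit. Samples came from 5 mg/mL DMSO stocks, serially diluted in complete medium and added to parasitized red cells in triplicate. Plates were incubated 48 h at 37°C and read by optical microscopy. Growth inhibition % = 100[1 − (parasitemia with sample/parasitemia of untreated controls)].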

Plasmodium falciparum [5] = assay: Antiplasmodial activity against drug susceptible Plasmodium falciparum 3D7 NF54 isolate in human erythrocytes assessed as growth inhibition after 48 hrs by optical microscopy; format: functional, organism-based; details: 3D7 NF54, 48 h; in short: as §1
[6] = Cytotoxicity against mouse macrophages after 18 hrs by MTT assay; format: cell-based; details: Macrophage
[7] = Selectivity index, ratio of IC50 for mouse macrophages to IC50 for Plasmodium falciparum
Plasmodium berghei [8] = assay: Antimalarial activity against Plasmodium berghei infected in mouse assessed as suppression of parasitemia at 50 mg/kg, po after 5 to 7 days; format: functional
Plasmodium berghei [9] = assay: Antimalarial activity against Plasmodium berghei infected in mouse assessed as suppression of parasitemia at 10 mg/kg, po after 5 to 7 days; format: functional
MRC5 = assay: Cytotoxicity against human MRC5 cells after 48 hrs by Alamar blue assay; format: cell-based; details: MRC5, 48 h
In short: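 MRC-5 fetal lung fibroblasts were grown in DMEM with 10% FBS, 2 mM glutamine and penicillin/streptomycin at 37°C under 5% CO2, seeded at 10^4 cells/well, and dosed with DMSO-dissolved compounds after 24 h for 48 h. Negative controls had 0.1% DMSO. Alamar Blue was added 2 h before the end, with fluorescence read at 530–560 nm excitation and 590 nm emission.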

Plasmodium berghei [10] = assay: Antimalarial activity against Plasmodium berghei infected in mouse assessed as total elimination of parasitemia at 50 mg/kg, po after 5 to 7 days; format: functional, organism-based; design: dose 50 mg/kg

With `Cc1c2ccncc2c(C)c2c1[nH]c1ccccc12` [listing 1 of 2 here] the IC50 (Plasmodium falciparum [1]) was 0.6 µM.
In the case of `Cc1c2ccncc2c(C)c2c1[nH]c1ccccc12` [ELLIPTECINE], the inhibition in vivo at 10 mg/kg (Plasmodium berghei [2]) is reported as 70%, the MST (Plasmodium berghei [3]) is reported as greater than 40 days and the IC50 (Plasmodium falciparum [1]; Plasmodium falciparum) is reported as 1.13 µM. It also gave an IC50 (Plasmodium falciparum [4]) of 0.81 µM, an IC50 (Plasmodium falciparum [5]) of 0.35 µM and an IC50 [6] greater than 140 µM. The “Ratio IC50” value [7] was greater than 290.
In the case of `Cc1c2ccncc2c(C)c2c1[nH]c1ccc(O)cc12`, the IC50 (Plasmodium falciparum [1]; Plasmodium falciparum) is reported as 0.3 µM.
Compound `Cc1nccc2c(C)c3[nH]c4ccccc4c3cc12` has an inhibition in vivo at 50 mg/kg (Plasmodium berghei [8]) of 90%, an inhibition in vivo at 10 mg/kg (Plasmodium berghei [9]) of 48% and an IC50 (Plasmodium falciparum [5]) of 1.2 µM. For the same compound, the IC50 [6] was greater than 140 µM and the “Ratio IC50” value [7] was greater than 290.
`Cc1c2c(c(C)c3c1[nH]c1ccccc13)C=NCC2` gave an IC50 (Plasmodium falciparum [1]; Plasmodium falciparum) of 1.01 µM.
`Cc1c2ccncc2c(C)c2c1[nH]c1c([N+](=O)[O-])cccc12` showed an IC50 (Plasmodium falciparum [4]) of 13 µM, an IC50 (Plasmodium falciparum [5]) of 17 µM and an IC50 (MRC5) greater than 50 µg/mL.
Compound `CCN(CC)CCCC(C)Nc1ccnc2cc(Cl)ccc12` (stereo not drawn) [CHLOROQUINE PHOSPHATE] has an IC50 [6] greater than 140 µM.
In the case of `Cc1c2ccncc2c(C)c2c1[nH]c1ccccc12` [listing 2 of 2 here], the inhibition (Plasmodium berghei [10]) is reported as “Active”.
`Cc1c2c(c(C)c3c1[nH]c1ccccc13)CN(C)CC2` gave an IC50 (Plasmodium falciparum [4]) of 4.2 µM, an IC50 (Plasmodium falciparum [5]) of 13 µM and an IC50 (MRC5) greater than 50 µg/mL.
Work on `COc1ccc2[nH]c3c(C)c4ccncc4c(C)c3c2c1` yielded an IC50 (Plasmodium falciparum [1]; Plasmodium falciparum) of 1.15 µM.
For `C=C[C@H]1CN2CC[C@H]1C[C@H]2[C@H](O)c1ccnc2ccc(OC)cc12` [QUININE SULFATE], the IC50 (Plasmodium falciparum [4]) was 0.12 µM, the IC50 (Plasmodium falciparum [5]) was 0.15 µM and the IC50 [6] was greater than 140 µM.
With `Cc1c2ccncc2c(C)c2c1[nH]c1ccc([N+](=O)[O-])cc12` the IC50 (Plasmodium falciparum [4]) was 0.55 µM.
